Measurements as given in ChEMBL document CHEMBL1134379, “Covalently induced activation of the delta opioid receptor by a fluorogenic affinity label, 7'-(phthalaldehydecarboxamido)naltrindole (PNTI)” (J Med Chem, 2001).

Columns and labels:
[1] = target: T1, Delta-type opioid receptor (Homo sapiens, UniProt P41143); assay: Irreversible binding to delta receptor before pretreatment with naloxone (1 uM) at 1 uM of the compound.
[2] = target: T1, Delta-type opioid receptor; assay: Irreversible binding to delta receptor after pretreatment with naloxone (1 uM) at 1 uM of the compound.
[3] = target: T1, Delta-type opioid receptor; assay: Irreversible binding to delta receptor after pretreatment with naloxone (1 uM) at 20 nM of the compound.
[4] = target: T1, Delta-type opioid receptor; assay: Irreversible binding to delta receptor before pretreatment with naloxone (1 uM) at 20 nM of the compound.
[5] = target: T1, Delta-type opioid receptor; assay: Irreversible binding to delta receptor before pretreatment with naloxone (1 uM) at 1 uM
Mu-type opioid receptor = Mu-type opioid receptor (Homo sapiens, UniProt P35372); assay: Binding affinity towards mu-opioid receptor from CHO cells; type: cell-based, Cricetulus griseus
Sequence of Mu-type opioid receptor (P35372 whole entry): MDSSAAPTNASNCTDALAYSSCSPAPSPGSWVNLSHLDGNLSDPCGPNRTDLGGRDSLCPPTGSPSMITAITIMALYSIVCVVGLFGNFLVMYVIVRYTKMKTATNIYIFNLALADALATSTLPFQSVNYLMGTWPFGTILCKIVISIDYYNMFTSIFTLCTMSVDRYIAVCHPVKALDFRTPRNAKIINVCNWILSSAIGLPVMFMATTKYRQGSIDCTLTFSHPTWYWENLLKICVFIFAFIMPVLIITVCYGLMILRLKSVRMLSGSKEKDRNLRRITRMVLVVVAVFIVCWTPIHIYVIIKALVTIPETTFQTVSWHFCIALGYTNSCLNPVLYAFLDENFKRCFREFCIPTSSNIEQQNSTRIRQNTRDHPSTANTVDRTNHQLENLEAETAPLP

Mus musculus [6] = organism: Mus musculus; assay: Agonist activity in mouse vas deferens (MVD) assay.; type: functional, organism-based
How it was run: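 Electrically stimulated mouse vas deferens preparation. The compound's inhibition of the twitch was measured and the IC50 was derived from the concentration–effect curve.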

[7] = target: T1, Delta-type opioid receptor; assay: Binding affinity towards delta-opioid receptor from CHO cells; type: cell-based, Cricetulus griseus
[8] = target: Kappa-type opioid receptor (Homo sapiens, UniProt P41145); assay: Binding affinity towards opioid receptor kappa 1 from CHO cells; type: cell-based, Cricetulus griseus
Sequence of Kappa-type opioid receptor (P41145 whole entry): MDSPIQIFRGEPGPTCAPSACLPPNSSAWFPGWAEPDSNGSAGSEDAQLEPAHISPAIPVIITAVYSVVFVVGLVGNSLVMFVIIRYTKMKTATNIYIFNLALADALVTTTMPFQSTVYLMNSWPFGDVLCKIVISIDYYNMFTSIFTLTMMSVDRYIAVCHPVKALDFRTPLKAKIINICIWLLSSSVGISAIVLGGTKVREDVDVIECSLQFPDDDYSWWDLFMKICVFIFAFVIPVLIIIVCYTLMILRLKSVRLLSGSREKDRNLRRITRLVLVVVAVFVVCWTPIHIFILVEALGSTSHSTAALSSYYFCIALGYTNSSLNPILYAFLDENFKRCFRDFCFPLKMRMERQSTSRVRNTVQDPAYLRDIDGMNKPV

Mus musculus [9] = assay: Antinociceptive activity by mouse tail-flick antinociceptive assay after icv administration in mouse.; type: functional

T1 sequence (P41143 whole entry): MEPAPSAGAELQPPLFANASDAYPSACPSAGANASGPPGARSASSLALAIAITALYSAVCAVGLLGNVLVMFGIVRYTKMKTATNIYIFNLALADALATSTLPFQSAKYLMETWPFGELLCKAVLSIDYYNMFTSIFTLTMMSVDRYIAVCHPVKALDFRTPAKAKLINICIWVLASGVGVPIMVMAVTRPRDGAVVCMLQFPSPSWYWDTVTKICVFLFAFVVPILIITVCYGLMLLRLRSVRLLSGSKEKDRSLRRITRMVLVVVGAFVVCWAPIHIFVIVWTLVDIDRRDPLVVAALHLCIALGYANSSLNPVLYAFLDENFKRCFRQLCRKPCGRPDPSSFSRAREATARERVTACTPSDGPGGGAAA

SMILES | Binding [1] [%] | Binding [2] [%] | Binding [3] [%] | Binding [4] [%] | Binding [5] [%] | Ki (Mu-type opioid receptor) [nM] | IC50 (Mus musculus [6]) [nM] | Ki [7] [nM] | Ki [8] [nM] | ED50 (Mus musculus [9]) [nM]
O=C(Nc1cccc2c3c([nH]c12)C1Oc2c(O)ccc4c2[C@@]12CCN(CC1CC1)[C@H](C4)[C@]2(O)C3)c1ccccc1 (stereo partly drawn) | 7 | 20 | 70 | 42 |  |  |  |  |  | 
O=Cc1ccc(C(=O)Nc2cccc3c4c([nH]c23)C2Oc3c(O)ccc5c3[C@@]23CCN(CC2CC2)[C@H](C5)[C@]3(O)C4)cc1C=O (stereo partly drawn) |  | 10 | 28 | 30 | 3 | 14.9 | 0.12 | 1.9 | 20.1 | 2.06
